Data published in publication PMC4357494 (Journal of molecular biology, 2014).
Values belong to the molecule of their own block, whether it stands above or below them. Where a SMILES comes first, the peptide text is derived from it.

Experiments:
[1] = system: Mcl-1 2640 cells (Mcl-1 dependent); test: BH3 profiling, Mcl-1 2640; assay type: cell-based, murine; conditions: 5 μM peptide
How it was run: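 Myc-driven murine leukemia line, Mcl-1 dependent, grown in RPMI 1640 with 10% FBS and […] 2-mercaptoethanol. Permeabilized cells at 2×10^4/well, triplicate wells, exposed to peptides including 5 μM. JC-1 read-out; depolarization expressed as percentage relative to FCCP (full) and DMSO (none). At least three biological replicates.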

[2] = system: Bcl-2 3256 cells (Bcl-2 dependent)
[3] = biological target: T1, Bcl-xL (residues 1-209) (Homo sapiens, UniProt Q07817); test: Fluorescence polarization competition binding assay, Bcl-xL
T1 sequence (Q07817 1-209): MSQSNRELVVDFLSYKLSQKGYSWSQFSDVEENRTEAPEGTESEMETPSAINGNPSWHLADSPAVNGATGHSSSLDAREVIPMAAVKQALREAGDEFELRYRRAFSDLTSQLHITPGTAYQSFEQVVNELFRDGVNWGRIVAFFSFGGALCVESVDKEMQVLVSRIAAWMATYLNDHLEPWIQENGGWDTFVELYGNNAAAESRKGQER

[4] = biological target: T2, Bcl-2 (residues 1-217) (Homo sapiens, UniProt P10415); test: Fluorescence polarization competition binding assay, Bcl-2
T2 sequence (P10415 1-217): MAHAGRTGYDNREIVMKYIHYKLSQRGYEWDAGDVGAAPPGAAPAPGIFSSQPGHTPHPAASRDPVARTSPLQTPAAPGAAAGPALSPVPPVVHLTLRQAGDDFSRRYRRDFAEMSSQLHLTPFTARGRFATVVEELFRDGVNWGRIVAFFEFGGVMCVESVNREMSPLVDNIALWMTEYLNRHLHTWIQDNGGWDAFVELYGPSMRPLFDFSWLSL
How it was run: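 Human Bcl-2 (residues 1-217), expressed in E. coli. Buffer: 20 mM sodium phosphate, 50 mM NaCl, 1 mM EDTA, 0.001% Triton X, 5% DMSO, pH 7.8, 25 °C. Competition: test peptide serially diluted, 10 nM fluorescein Bim-BH3 added, 15 min at RT, then 50 nM Bcl-2 (final). Anisotropy read over 2-48 h, then curves fit. Direct: titrated protein, 10 nM probe, read 4-24 h.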

[5] = biological target: T3, Bcl-w (residues 1-164) (Homo sapiens, UniProt Q92843); test: Fluorescence polarization competition binding assay, Bcl-w
T3 sequence (Q92843 1-164): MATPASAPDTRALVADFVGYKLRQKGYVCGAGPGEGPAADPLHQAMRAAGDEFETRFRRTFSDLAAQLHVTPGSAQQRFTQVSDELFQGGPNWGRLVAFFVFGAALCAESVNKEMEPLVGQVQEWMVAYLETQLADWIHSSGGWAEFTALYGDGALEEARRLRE
How it was run: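 E. coli-expressed Bcl-w (residues 1-164), 50 nM final, competed against 10 nM N-terminal fluorescein 18-mer Bim-BH3. Unlabeled peptide serially diluted and premixed with tracer 15 min before protein. Buffer: 20 mM sodium phosphate, 50 mM NaCl, 1 mM EDTA, 0.001% Triton X, 5% DMSO, pH 7.8, 25 °C.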

[6] = biological target: Mcl-1 (residues 172-327) (Homo sapiens, UniProt Q07820); test: Fluorescence polarization binding assay, Mcl-1; conditions: for competition with fluorescently labeled Bim-BH3 for binding to Mcl-1 (in words): FP competition
Mcl-1 (residues 172-327), sequence (Q07820 172-327): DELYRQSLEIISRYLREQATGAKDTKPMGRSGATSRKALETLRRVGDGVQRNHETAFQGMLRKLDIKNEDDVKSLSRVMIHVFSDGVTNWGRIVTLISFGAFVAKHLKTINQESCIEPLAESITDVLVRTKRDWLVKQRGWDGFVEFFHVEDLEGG
How it was run: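 E. coli-expressed Mcl-1 (residues 172-327) in competition FP: 20 mM sodium phosphate, 50 mM NaCl, 1 mM EDTA, 0.001% Triton X, 5% DMSO, pH 7.8, 25 °C. Serially diluted unlabeled peptide plus 10 nM fluorescein tracer, 15 min, then protein. Tracer is 18-mer Bim-BH3 with 50 nM Mcl-1, or 23-mer Hrk-BH3 with 500 nM Mcl-1.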

[7] = system: DHL10 cells; test: BH3 profiling, DHL10; assay type: cell-based; conditions: Bax- and Bak-deleted cell line
How it was run: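 Test peptides (N-acetylated, C-amidated) titrated onto permeabilized Su-DHL10 cells (RPMI 1640, 10% FBS), 2×10^4 cells/well, triplicate wells per concentration. JC-1 fluorescence gives membrane-potential loss, normalized as 1 – [(Dsample–DFCCP)/(DDMSO–DFCCP)] against FCCP and DMSO. EC50 from global fit with linked baselines; at least three biological replicates, 2-3 days of culture apart.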

[8] = system: Bcl-xL; test: Yeast-surface display, dual color fluorescence binding with competitors; parameters: species or system human; conditions: 100-fold excess of each competitor, yeast-displayed peptide
How it was run: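 Yeast displaying BH3 peptides incubated with 10 nM Bcl-xL plus 1 μM each of Mcl-1, Bfl-1, Bcl-2 and Bcl-w, competitors premixed. Proteins are E. coli-expressed human constructs. Detection uses primary and labeled secondary antibodies: FITC marks peptide expression, APC marks receptor binding. Flow cytometry with 488 and/or 561 nm excitation.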

[9] = biological target: primary human platelets (Bcl-xL dependent) (Homo sapiens, UniProt Q07817); conditions: primary human platelet samples
primary human platelets (Bcl-xL dependent), sequence (Q07817 1-209): as the sequence (Q07817 1-209) above

[10] = biological target: MDA-MB-231 cells (Bcl-xL dependent) (Homo sapiens, UniProt Q07817)
MDA-MB-231 cells (Bcl-xL dependent), sequence (Q07817 1-209): as above

[11] = biological target: OCI-Ly1 cells (Bcl-2 dependent) (Homo sapiens, UniProt P10415)
OCI-Ly1 cells (Bcl-2 dependent), sequence (P10415 whole entry, the tested form may be a part): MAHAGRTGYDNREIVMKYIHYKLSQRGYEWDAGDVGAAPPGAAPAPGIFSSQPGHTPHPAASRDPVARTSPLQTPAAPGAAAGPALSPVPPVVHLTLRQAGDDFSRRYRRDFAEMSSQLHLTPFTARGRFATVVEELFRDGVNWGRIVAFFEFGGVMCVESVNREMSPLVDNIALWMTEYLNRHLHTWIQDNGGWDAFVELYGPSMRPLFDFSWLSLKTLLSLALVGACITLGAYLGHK

[12] = biological target: T2, Bcl-2 (residues 1-217); test: fluorescence polarisation
[13] = biological target: T1, Bcl-xL (residues 1-209); test: fluorescence polarisation
[14] = biological target: Bcl-xL (residues 1-209) (human, UniProt Q07817-1 1-209); test: fluorescence polarisation
Bcl-xL (residues 1-209) (human, UniProt Q07817-1 1-209), sequence (Q07817 1-209): as the sequence (Q07817 1-209) above

[15] = biological target: Bcl-2 (residues 1-217) (human, UniProt P10415 1-217); test: fluorescence polarisation
Bcl-2 (residues 1-217) (human, UniProt P10415 1-217), sequence (P10415 1-217): as the sequence (P10415 1-217) above

[16] = FP competition with fluorescein 18-residue Bim-BH3

Molecule: CC[C@H](C)[C@H](NC(=O)[C@H](CCC(=O)O)NC(=O)[C@H](CCCNC(=N)N)NC(=O)[C@H](C)NC(=O)[C@H](Cc1c[nH]c2ccccc12)NC(=O)[C@H](CCC(N)=O)NC(C)=O)C(=O)NCC(=O)N[C@@H](C)C(=O)N[C@@H](CCC(N)=O)C(=O)N[C@@H](CC(C)C)C(=O)N[C@@H](CCCNC(=N)N)C(=O)N[C@@H](CCCNC(=N)N)C(=O)N[C@@H](CCSC)C(=O)N[C@@H](C)C(=O)N[C@@H](CC(=O)O)C(=O)N[C@@H](CC(=O)O)C(=O)N[C@@H](CC(C)C)C(=O)N[C@@H](CC(N)=O)C(=O)N[C@@H](C)C(=O)N[C@@H](CCC(N)=O)C(=O)N[C@@H](Cc1ccc(O)cc1)C(=O)N[C@@H](CCC(=O)O)C(=O)N[C@@H](CCCNC(=N)N)C(N)=O [Puma, reference compound]
depolarization in the Mcl-1 dependent line (in words) [1]: strong response
EC50 [2]: 663 ± 223 nM

Molecule: Bim-BH3 with the point mutation E2gG (peptide)
fold weaker binding than Bim-BH3 [12]: 7 fold
Ki [13]: < 0.1 nM

Molecule: Bim-BH3 with the point mutation I2dY (peptide)
fold weaker binding than Bim-BH3 [12]: 5 fold
Ki [13]: < 0.1 nM

Molecule: Bim-BH3 with the point mutation I3dF (peptide)
Ki [13]: < 0.1 nM

Molecule: Bim-BH3 with the point mutation R3bK (peptide)
Ki [13]: < 0.1 nM

Molecule: Hrk-BH3, unlabeled 23-residue peptide
Ki [13]: 10 nM

Molecule: Puma-BH3, unlabeled 23-residue peptide
Ki [13]: 2 nM

B1: Bad-BH3, unlabeled 23-residue peptide (peptide)
chain: Ac-WAAQRYGRELRRMSDEFVDSFKK-NH2
Ki [14]: ≤ 0.1 nM

B2: Y4eK_18 (designed binder)
chain: Ac-IWYAQGLKRFGDEFNAYK-NH2
Ki [14]: ~2 nM
fold weaker binding than XXA1_Y4eK [15]: ~5 fold

Continued, in another order:

Ki [3]: ≤ 0.1 nM
affinity for Bcl-xL (in words) [3, 16]: sub-nanomolar
Kd [4]: ~17 nM
weakening of binding to Bcl-w relative to Bim-BH3 ([5]; four mutations combined): ~ 150 fold
competition with fluorescently labeled Bim-BH3 for binding to Mcl-1 (in words) [6]: Neither XXA1 nor XXA1_G2gE could compete
depolarization of platelets (in words) [9]: potent depolarization
EC50 [2]: 540 ± 183 nM
Molecule: CC[C@H](C)[C@H](NC(=O)[C@H](CCC(=O)O)NC(=O)[C@@H]1CCCN1C(=O)[C@H](CCCNC(=N)N)NC(C)=O)C(=O)N[C@@H](Cc1c[nH]c2ccccc12)C(=O)N[C@@H](Cc1ccc(O)cc1)C(=O)N[C@@H](C)C(=O)N[C@@H](CCC(N)=O)C(=O)NCC(=O)N[C@@H](CC(C)C)C(=O)N[C@@H](CCCCN)C(=O)N[C@@H](CCCNC(=N)N)C(=O)N[C@@H](Cc1ccccc1)C(=O)NCC(=O)N[C@@H](CC(=O)O)C(=O)N[C@@H](CCC(=O)O)C(=O)N[C@@H](Cc1ccccc1)C(=O)N[C@@H](CC(N)=O)C(=O)N[C@@H](C)C(=O)N[C@@H](Cc1ccc(O)cc1)C(=O)N[C@@H](Cc1ccc(O)cc1)C(=O)N[C@@H](C)C(=O)N[C@@H](CCCNC(=N)N)C(N)=O [XXA1] (Ac-RPEIWYAQGLKRFGDEFNAYYAR-NH2)
depolarization in the Mcl-1 dependent line (in words) [1]: low amount of depolarization
non-specific pore forming activities [7]: None
binding to Bcl-xL in the presence of competitor pro-survival proteins [8]: robust binding

binding to Bcl-xL relative to XXA1 (in words) ([3]; FP competition with 23-mer fluorescently labeled Bim-BH3): bound more tightly than XXA1
binding to Bcl-2 (in words) [4, 16]: bound tighter than XXA1
binding to Bcl-w (in words) [5, 16]: bound tighter than XXA1
Ki [6]: ~31 nM
competition with fluorescently labeled Bim-BH3 for binding to Mcl-1 (in words) [6]: Neither XXA1 nor XXA1_G2gE could compete
potency relative to Bad [10]: ~ 7 fold
depolarization of platelets (in words) [9]: potent depolarization
EC50 [2]: 141 ± 50 nM
Molecule: CC[C@H](C)[C@H](NC(=O)[C@H](CCC(=O)O)NC(=O)[C@@H]1CCCN1C(=O)[C@H](CCCNC(=N)N)NC(C)=O)C(=O)N[C@@H](Cc1c[nH]c2ccccc12)C(=O)N[C@@H](Cc1ccc(O)cc1)C(=O)N[C@@H](C)C(=O)N[C@@H](CCC(N)=O)C(=O)N[C@@H](CCC(=O)O)C(=O)N[C@@H](CC(C)C)C(=O)N[C@@H](CCCCN)C(=O)N[C@@H](CCCNC(=N)N)C(=O)N[C@@H](Cc1ccccc1)C(=O)NCC(=O)N[C@@H](CC(=O)O)C(=O)N[C@@H](CCC(=O)O)C(=O)N[C@@H](Cc1ccccc1)C(=O)N[C@@H](CC(N)=O)C(=O)N[C@@H](C)C(=O)N[C@@H](Cc1ccc(O)cc1)C(=O)N[C@@H](Cc1ccc(O)cc1)C(=O)N[C@@H](C)C(=O)N[C@@H](CCCNC(=N)N)C(N)=O [XXA1_G2gE] (Ac-RPEIWYAQELKRFGDEFNAYYAR-NH2)
depolarization in the Mcl-1 dependent line (in words) [1]: low amount of depolarization
non-specific pore forming activities [7]: None

reduction of affinity for Bcl-xL relative to XXA1_Y4eK [3]: ~ 18 fold
weaker binding to Bcl-2 than parent XXA1_Y4eK [4]: ~ 5 fold
weaker response than XXA1_Y4eK [11]: 3-4 fold
Molecule: CC[C@H](C)[C@H](NC(C)=O)C(=O)N[C@@H](Cc1c[nH]c2ccccc12)C(=O)N[C@@H](Cc1ccc(O)cc1)C(=O)N[C@@H](C)C(=O)N[C@@H](CCC(N)=O)C(=O)NCC(=O)N[C@@H](CC(C)C)C(=O)N[C@@H](CCCCN)C(=O)N[C@@H](CCCNC(=N)N)C(=O)N[C@@H](Cc1ccccc1)C(=O)NCC(=O)N[C@@H](CC(=O)O)C(=O)N[C@@H](CCC(=O)O)C(=O)N[C@@H](Cc1ccccc1)C(=O)N[C@@H](CC(N)=O)C(=O)N[C@@H](C)C(=O)N[C@@H](Cc1ccc(O)cc1)C(=O)N[C@@H](CCCCN)C(N)=O [Y4eK_18] (Ac-IWYAQGLKRFGDEFNAYK-NH2)

Ki [3]: 0.4 nM
Ki [4]: 430 nM
specificity for Bcl-xL over Bcl-2 ([4]; ratio of FP binding constants): ~ 1000 fold
weaker response than XXA1_Y4eK [11]: 3-4 fold
Molecule: CC[C@H](C)[C@H](NC(=O)[C@H](CCC(=O)O)NC(=O)[C@@H]1CCCN1C(=O)[C@H](CCCNC(=N)N)NC(C)=O)C(=O)N[C@@H](Cc1c[nH]c2ccccc12)C(=O)N[C@@H](Cc1ccc(O)cc1)C(=O)N[C@@H](C)C(=O)N[C@@H](CCC(N)=O)C(=O)NCC(=O)N[C@@H](CC(C)C)C(=O)N[C@@H](CCCCN)C(=O)N[C@@H](CCCNC(=N)N)C(=O)N[C@@H](Cc1ccccc1)C(=O)NCC(=O)N[C@@H](CC(=O)O)C(=O)N[C@@H](CCC(=O)O)C(=O)N[C@@H](Cc1ccccc1)C(=O)N[C@@H](CC(N)=O)C(=O)N[C@@H](C)C(=O)N[C@@H](Cc1ccc(O)cc1)C(=O)N[C@@H](CCCCN)C(N)=O [Y4eK_21] (Ac-RPEIWYAQGLKRFGDEFNAYK-NH2)
